Laboratory results published in ChEMBL document CHEMBL4689842, “EUbOPEN Chemogenomics Library wave 1” (2021).

System: U2OS
Assay: Multiplex assay against U2OS
Type: toxicity, cell-based
Conditions: human
In short: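 Compound was added to live cells that had been stained at seeding with Hoechst33342, BioTracker Green Microtubule Cytoskeleton Dye, MitoTracker Red and Annexin V Alexa Fluor 680, and imaging followed on a CQ1 microscope at 37°C and 5% CO2. CellPathfinder machine-learning gating divided cells into Hoechst high-intensity objects or normal cells, normal cells into healthy, pyknosed or fragmented nuclei, and pyknosed cells into mitotic or apoptotic. Tubulin, mitochondrial-mass and membrane-permeability phenotypes are per cents of healthy-nucleus cells.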

[1] = 12 h, 1 µM, compound concentration 1 uM, replicate 1
[2] = 12 h, 1 µM, compound concentration 1 uM, replicate 2
[3] = 12 h, 10 µM, compound concentration 10 uM, replicate 1
[4] = 12 h, 10 µM, compound concentration 10 uM, replicate 2
[5] = 24 h, 1 µM, compound concentration 1 uM, replicate 1
[6] = 24 h, 1 µM, compound concentration 1 uM, replicate 2
[7] = 24 h, 10 µM, compound concentration 10 uM, replicate 1
[8] = 24 h, 10 µM, compound concentration 10 uM, replicate 2
[9] = 48 h, 1 µM, compound concentration 1 uM, replicate 1
[10] = 48 h, 1 µM, compound concentration 1 uM, replicate 2
[11] = 48 h, 10 µM, compound concentration 10 uM, replicate 1
[12] = 48 h, 10 µM, compound concentration 10 uM, replicate 2

## CC(C)OC(=O)N1CCC(Oc2ncnc3c2cnn3-c2ccc(S(C)(=O)=O)cc2F)CC1
[1]
  Population Apoptotic (%): 57%
  Population Fragmented Nuclei (%): 11%
  Population Healthy Nuclei (%): 80%
  Population Hoechst High Intensity Objects (%): 6%
  Population Membrane Permeable-Phenotype (%): 6%
  Population Mitochondria Different-Phenotype (%): 8%
  Population Mitotic Cells (%): 42%
  Population Normal (%): 93%
  Population Pyknosed Nuclei (%): 7%
  Population Tubulin-Different-Phenotype (%): 12%
  Total Cell Count: 95
[2]
  Population Apoptotic (%): 33%
  Population Fragmented Nuclei (%): 5%
  Population Healthy Nuclei (%): 91%
  Population Hoechst High Intensity Objects (%): 7%
  Population Membrane Permeable-Phenotype (%): 4%
  Population Mitotic Cells (%): 66%
  Population Normal (%): 92%
  Population Pyknosed Nuclei (%): 3%
  Population Tubulin-Different-Phenotype (%): 7%
  Total Cell Count: 97
[3]
  Population Apoptotic (%): 20%
  Population Fragmented Nuclei (%): 11%
  Population Healthy Nuclei (%): 77%
  Population Hoechst High Intensity Objects (%): 6%
  Population Membrane Permeable-Phenotype (%): 6%
  Population Mitochondria Different-Phenotype (%): 19%
  Population Mitotic Cells (%): 79%
  Population Normal (%): 93%
  Population Pyknosed Nuclei (%): 11%
  Population Tubulin-Different-Phenotype (%): 24%
  Total Cell Count: 221
[4]
  Population Apoptotic (%): 18%
  Population Fragmented Nuclei (%): 5%
  Population Membrane Permeable-Phenotype (%): 0%
  Population Mitochondria Different-Phenotype (%): 5%
  Population Mitotic Cells (%): 81%
  Population Pyknosed Nuclei (%): 16%
  Population Tubulin-Different-Phenotype (%): 28%
  Total Cell Count: 72
[5]
  Population Apoptotic (%): 57%
  Population Fragmented Nuclei (%): 10%
  Population Healthy Nuclei (%): 83%
  Population Hoechst High Intensity Objects (%): 6%
  Population Membrane Permeable-Phenotype (%): 5%
  Population Mitochondria Different-Phenotype (%): 5%
  Population Mitotic Cells (%): 42%
  Population Normal (%): 93%
  Population Pyknosed Nuclei (%): 6%
  Population Tubulin-Different-Phenotype (%): 11%
  Total Cell Count: 123
[6]
  Population Apoptotic (%): 50%
  Population Fragmented Nuclei (%): 4%
  Population Healthy Nuclei (%): 86%
  Population Hoechst High Intensity Objects (%): 2%
  Population Mitochondria Different-Phenotype (%): 4%
  Population Mitotic Cells (%): 50%
  Population Normal (%): 97%
  Population Pyknosed Nuclei (%): 8%
  Population Tubulin-Different-Phenotype (%): 9%
  Total Cell Count: 116
[7]
  Population Apoptotic (%): 20%
  Population Fragmented Nuclei (%): 10%
  Population Healthy Nuclei (%): 79%
  Population Hoechst High Intensity Objects (%): 4%
  Population Membrane Permeable-Phenotype (%): 1%
  Population Mitochondria Different-Phenotype (%): 14%
  Population Mitotic Cells (%): 79%
  Population Normal (%): 95%
  Population Pyknosed Nuclei (%): 10%
  Population Tubulin-Different-Phenotype (%): 13%
  Total Cell Count: 248
[8]
  Population Apoptotic (%): 33%
  Population Fragmented Nuclei (%): 5%
  Population Healthy Nuclei (%): 87%
  Population Hoechst High Intensity Objects (%): 2%
  Population Mitochondria Different-Phenotype (%): 2%
  Population Mitotic Cells (%): 66%
  Population Normal (%): 97%
  Population Pyknosed Nuclei (%): 6%
  Population Tubulin-Different-Phenotype (%): 31%
  Total Cell Count: 93
[9]
  Population Apoptotic (%): 27%
  Population Fragmented Nuclei (%): 6%
  Population Healthy Nuclei (%): 83%
  Population Hoechst High Intensity Objects (%): 4%
  Population Membrane Permeable-Phenotype (%): 1%
  Population Mitotic Cells (%): 72%
  Population Normal (%): 95%
  Population Pyknosed Nuclei (%): 9%
  Population Tubulin-Different-Phenotype (%): 5%
  Total Cell Count: 193
[10]
  Population Apoptotic (%): 30%
  Population Fragmented Nuclei (%): 5%
  Population Healthy Nuclei (%): 88%
  Population Hoechst High Intensity Objects (%): 2%
  Population Membrane Permeable-Phenotype (%): 7%
  Population Mitochondria Different-Phenotype (%): 10%
  Population Mitotic Cells (%): 69%
  Population Normal (%): 97%
  Population Pyknosed Nuclei (%): 6%
  Population Tubulin-Different-Phenotype (%): 9%
  Total Cell Count: 199
[11]
  Population Apoptotic (%): 35%
  Population Fragmented Nuclei (%): 5%
  Population Healthy Nuclei (%): 82%
  Population Hoechst High Intensity Objects (%): 2%
  Population Membrane Permeable-Phenotype (%): 2%
  Population Mitochondria Different-Phenotype (%): 13%
  Population Mitotic Cells (%): 64%
  Population Normal (%): 97%
  Population Pyknosed Nuclei (%): 11%
  Population Tubulin-Different-Phenotype (%): 8%
  Total Cell Count: 324
[12]
  Population Apoptotic (%): 40%
  Population Fragmented Nuclei (%): 3%
  Population Healthy Nuclei (%): 92%
  Population Hoechst High Intensity Objects (%): 1%
  Population Mitochondria Different-Phenotype (%): 12%
  Population Mitotic Cells (%): 60%
  Population Normal (%): 98%
  Population Pyknosed Nuclei (%): 3%
  Population Tubulin-Different-Phenotype (%): 37%
  Total Cell Count: 157
